# Data as given in ChEMBL document CHEMBL1142937, “Synthesis, affinity profile, and functional activity of muscarinic antagonists with a 1-methyl-2-(2,2-alkylaryl-1,3-oxathiolan-5-yl)pyrrolidine structure” (J Med Chem, 2007).
# Legend:
# [1] = biological target: Muscarinic acetylcholine receptor M3 (Cavia porcellus) (UniProt Q8VH26); test: (§1) Antagonist activity at muscarinic receptor M3 assessed as contraction of guinea pig ileum; type: functional, tissue-based; conditions: filed as antagonist
# In short: (§2)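 Isolated guinea pig tissue preparations (stimulated left atria, ileum, lung strips), run in vitro by a previously described protocol, with the ileum method slightly modified. Agonist dose–response curves were recorded before and after one or two antagonist concentrations. pKb = log(DR−1) − log[B], where DR is the ratio of agonist ED50 after/before antagonist. Some cases were expressed as pA2 from Schild plots constrained to slope −1.0.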
# [2] = tested on: Muscarinic acetylcholine receptor M4, putative (Cavia porcellus); test: Antagonist activity at putative muscarinic receptor M4 assessed as contraction of electrically-stimulated guinea pig lung strips; conditions: filed as antagonist
# [3] = tested on: Muscarinic acetylcholine receptor M1, putative (Oryctolagus cuniculus); conditions: Vas deferens, filed as antagonist
# [4] = biological target: Muscarinic acetylcholine receptor M2 (Cavia porcellus); test: Antagonist activity at muscarinic receptor M2 assessed as contraction of electrically-stimulated guinea pig left atria; conditions: for Kb: read-out: pA2 (converted); for pKb: filed as antagonist
# [5] = biological target: Muscarinic acetylcholine receptor M3 (Homo sapiens, UniProt P20309); test: Binding affinity to human cloned muscarinic receptor M3 expressed in CHO cells; type: cell-based
# [6] = biological target: T1, Muscarinic acetylcholine receptor M4 (Homo sapiens, UniProt P08173); test: Binding affinity to human cloned muscarinic receptor M4 expressed in CHO cells; type: cell-based
# T1 sequence (P08173 whole entry): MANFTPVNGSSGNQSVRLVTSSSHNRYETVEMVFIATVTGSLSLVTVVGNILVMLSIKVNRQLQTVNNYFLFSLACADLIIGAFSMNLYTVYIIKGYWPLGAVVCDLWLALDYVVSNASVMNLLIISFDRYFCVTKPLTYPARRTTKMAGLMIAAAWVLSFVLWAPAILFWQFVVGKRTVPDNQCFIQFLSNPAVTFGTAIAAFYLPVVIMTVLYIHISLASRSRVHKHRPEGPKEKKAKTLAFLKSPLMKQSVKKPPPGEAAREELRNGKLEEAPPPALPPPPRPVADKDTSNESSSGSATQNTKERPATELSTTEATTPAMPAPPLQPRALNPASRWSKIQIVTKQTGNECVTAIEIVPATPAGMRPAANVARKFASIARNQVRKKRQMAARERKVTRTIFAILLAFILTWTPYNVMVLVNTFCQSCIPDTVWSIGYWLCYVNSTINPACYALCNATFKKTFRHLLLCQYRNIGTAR
# [7] = biological target: T2, Muscarinic acetylcholine receptor M1 (Homo sapiens, UniProt P11229); test: Binding affinity to human cloned muscarinic receptor M1 expressed in CHO cells; type: cell-based
# T2 sequence (P11229 whole entry): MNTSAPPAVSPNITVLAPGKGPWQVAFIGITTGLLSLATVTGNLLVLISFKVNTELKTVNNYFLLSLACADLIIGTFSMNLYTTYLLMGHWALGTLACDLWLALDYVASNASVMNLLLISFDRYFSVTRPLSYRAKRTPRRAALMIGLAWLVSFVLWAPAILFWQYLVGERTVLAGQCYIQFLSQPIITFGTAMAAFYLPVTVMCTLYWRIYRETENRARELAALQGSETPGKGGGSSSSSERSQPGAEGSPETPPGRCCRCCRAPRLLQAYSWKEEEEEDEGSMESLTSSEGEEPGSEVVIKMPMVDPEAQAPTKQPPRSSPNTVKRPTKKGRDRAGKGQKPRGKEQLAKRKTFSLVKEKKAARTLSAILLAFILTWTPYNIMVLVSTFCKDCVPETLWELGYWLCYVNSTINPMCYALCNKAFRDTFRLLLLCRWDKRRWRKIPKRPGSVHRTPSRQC
# [8] = biological target: T3, Muscarinic acetylcholine receptor M2 (Homo sapiens, UniProt P08172); test: Binding affinity to human cloned muscarinic receptor M2 expressed in CHO cells; type: cell-based
# T3 sequence (P08172 whole entry): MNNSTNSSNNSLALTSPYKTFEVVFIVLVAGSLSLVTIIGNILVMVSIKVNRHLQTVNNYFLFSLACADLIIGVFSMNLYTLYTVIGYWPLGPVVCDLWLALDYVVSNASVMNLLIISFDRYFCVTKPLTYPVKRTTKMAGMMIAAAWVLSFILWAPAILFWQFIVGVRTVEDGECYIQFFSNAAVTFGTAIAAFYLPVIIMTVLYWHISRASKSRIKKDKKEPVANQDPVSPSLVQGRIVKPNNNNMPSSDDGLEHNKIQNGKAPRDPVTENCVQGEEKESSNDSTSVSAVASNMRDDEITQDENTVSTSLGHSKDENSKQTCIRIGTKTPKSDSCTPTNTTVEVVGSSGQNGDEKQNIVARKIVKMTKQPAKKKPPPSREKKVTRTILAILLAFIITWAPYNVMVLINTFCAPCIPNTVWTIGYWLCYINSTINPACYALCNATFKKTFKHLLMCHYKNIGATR
# In short: (§3)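 Equilibrium radioligand binding on CHO cells expressing the cloned human muscarinic subtype. Affinity is reported as pKi.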
# [9] = biological target: T4, Muscarinic acetylcholine receptor M5 (Homo sapiens, UniProt P08912); test: Binding affinity to human cloned muscarinic receptor M5 expressed in CHO cells; type: cell-based; in short: as §3
# T4 sequence (P08912 whole entry): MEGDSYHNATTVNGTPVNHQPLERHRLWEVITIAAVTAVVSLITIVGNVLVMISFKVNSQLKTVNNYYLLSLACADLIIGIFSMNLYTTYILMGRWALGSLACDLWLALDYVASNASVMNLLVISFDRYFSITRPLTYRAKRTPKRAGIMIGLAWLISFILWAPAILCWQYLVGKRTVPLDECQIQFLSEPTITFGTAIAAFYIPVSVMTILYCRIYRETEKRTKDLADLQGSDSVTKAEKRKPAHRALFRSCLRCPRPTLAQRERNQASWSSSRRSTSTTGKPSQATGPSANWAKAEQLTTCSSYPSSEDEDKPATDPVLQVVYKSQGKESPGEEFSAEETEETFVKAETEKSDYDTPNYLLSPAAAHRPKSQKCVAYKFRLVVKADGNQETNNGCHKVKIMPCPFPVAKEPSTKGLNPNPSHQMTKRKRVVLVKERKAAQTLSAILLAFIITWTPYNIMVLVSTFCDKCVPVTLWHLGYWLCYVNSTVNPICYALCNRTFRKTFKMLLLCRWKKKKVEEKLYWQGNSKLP
# [10] = biological target: Muscarinic acetylcholine receptor M3 (Cavia porcellus, UniProt Q8VH26); test: as §1; type: functional, tissue-based; conditions: read-out: pA2 (converted); in short: as §2
# Chain of Muscarinic acetylcholine receptor M3 (Cavia porcellus, UniProt Q8VH26) (Q8VH26 whole entry): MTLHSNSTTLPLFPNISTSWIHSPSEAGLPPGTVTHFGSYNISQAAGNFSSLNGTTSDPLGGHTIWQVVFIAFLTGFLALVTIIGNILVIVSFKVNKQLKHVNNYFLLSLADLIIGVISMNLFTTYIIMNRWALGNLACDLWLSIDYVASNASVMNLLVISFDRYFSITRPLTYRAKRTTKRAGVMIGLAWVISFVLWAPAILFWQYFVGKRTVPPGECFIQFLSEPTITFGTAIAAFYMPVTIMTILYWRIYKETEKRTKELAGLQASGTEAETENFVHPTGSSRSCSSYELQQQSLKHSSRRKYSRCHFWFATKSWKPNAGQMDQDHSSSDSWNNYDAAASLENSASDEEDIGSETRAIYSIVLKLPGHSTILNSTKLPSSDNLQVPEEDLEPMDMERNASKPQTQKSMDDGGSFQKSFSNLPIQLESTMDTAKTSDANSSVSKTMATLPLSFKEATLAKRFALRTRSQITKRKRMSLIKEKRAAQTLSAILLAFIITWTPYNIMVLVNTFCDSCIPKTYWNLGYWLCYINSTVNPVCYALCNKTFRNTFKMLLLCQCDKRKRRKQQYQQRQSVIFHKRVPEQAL
# Chain of Muscarinic acetylcholine receptor M3 (Homo sapiens, UniProt P20309) (P20309 whole entry): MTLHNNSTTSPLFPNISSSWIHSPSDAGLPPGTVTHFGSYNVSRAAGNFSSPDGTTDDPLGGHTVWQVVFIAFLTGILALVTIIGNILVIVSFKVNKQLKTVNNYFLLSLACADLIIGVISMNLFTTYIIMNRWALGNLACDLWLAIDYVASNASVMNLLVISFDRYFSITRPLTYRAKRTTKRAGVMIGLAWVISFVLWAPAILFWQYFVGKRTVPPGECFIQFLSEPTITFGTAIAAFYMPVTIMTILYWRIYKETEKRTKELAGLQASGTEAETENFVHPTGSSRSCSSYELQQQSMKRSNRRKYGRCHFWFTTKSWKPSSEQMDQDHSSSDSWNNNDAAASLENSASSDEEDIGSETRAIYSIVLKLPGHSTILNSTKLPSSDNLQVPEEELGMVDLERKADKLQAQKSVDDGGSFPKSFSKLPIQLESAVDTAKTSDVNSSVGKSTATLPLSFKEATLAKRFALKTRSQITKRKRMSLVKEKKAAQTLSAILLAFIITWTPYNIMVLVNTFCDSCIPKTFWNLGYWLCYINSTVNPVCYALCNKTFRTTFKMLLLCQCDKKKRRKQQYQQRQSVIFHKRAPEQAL
# Chain of Muscarinic acetylcholine receptor M3 (Cavia porcellus) (Q8VH26 1-587): as the sequence (Q8VH26 whole entry) above
SMILES,pKb [1],pKb [2],pKb [3],Kb [4],Ki [5],Ki [6],Ki [7],Ki [8],Ki [9],pKb [4],Kb [10]
C[N+]1(C)CCC[C@H]1[C@H]1CS[C@@](c2ccccc2)(C2CCCCC2)O1,9.66,7.99,9.97,1 nM (antagonist),0.339 nM (antagonist),0.871 nM (antagonist),0.117 nM (antagonist),0.955 nM (antagonist),0.107 nM (antagonist),–,–
C[N+]1(C)CCC[C@H]1[C@H]1CSC(c2ccccc2)(c2ccccc2)O1,9.16,7.79,9.56,–,0.741 nM (antagonist),0.468 nM (antagonist),0.295 nM (antagonist),0.468 nM (antagonist),0.407 nM (antagonist),8.78,–
CN1CCC[C@@H]1[C@@H]1CS[C@@](c2ccccc2)(C2CCCCC2)O1,7.65,5.98,7.95,–,1.45 nM (antagonist),1.26 nM (antagonist),0.912 nM (antagonist),4.47 nM (antagonist),1.2 nM (antagonist),7.13,–
CN1CCC[C@H]1[C@H]1CS[C@](c2ccccc2)(C2CCCCC2)O1,7.7,5.92,8.32,–,1.7 nM (antagonist),1.2 nM (antagonist),1.48 nM (antagonist),4.27 nM (antagonist),2 nM (antagonist),6.91,–
C[N+]1(C)CCC[C@@H]1[C@@H]1CSC(c2ccccc2)(c2ccccc2)O1,8.26,6.52,8.49,–,5.01 nM (antagonist),3.47 nM (antagonist),2.34 nM (antagonist),3.39 nM (antagonist),3.47 nM (antagonist),7.76,–
CN1CCC[C@@H]1[C@@H]1CSC(c2ccccc2)(c2ccccc2)O1,8.44,6.06,8.66,–,2.45 nM (antagonist),2 nM (antagonist),0.759 nM (antagonist),2.75 nM (antagonist),3.24 nM (antagonist),7.97,–
C[N+](C)(C)C[C@@H]1CS[C@@](c2ccccc2)(C2CCCCC2)O1,8.79,6.24,8.81,–,1.78 nM (antagonist),6.17 nM (antagonist),1.1 nM (antagonist),7.59 nM (antagonist),2.82 nM (antagonist),8.47,–
C[N+]1(C)[C@@H]2C[C@@H](OC(=O)[C@H](CO)c3ccccc3)C[C@H]1[C@@H]1O[C@@H]12 [METHSCOPOLAMINE],–,–,–,–,–,–,–,–,–,–,0.617 nM (antagonist)
CN1CCC[C@H]1[C@H]1CSC(c2ccccc2)(c2ccccc2)O1,8.05,6.41,7.93,–,5.25 nM (antagonist),3.31 nM (antagonist),3.47 nM (antagonist),4.9 nM (antagonist),5.62 nM (antagonist),7.58,–
C[N+]1(C)CCC[C@@H]1[C@@H]1CS[C@](c2ccccc2)(C2CCCCC2)O1,8.84,6.55,8.49,–,4.9 nM (antagonist),1.82 nM (antagonist),0.955 nM (antagonist),1.48 nM (antagonist),3.24 nM (antagonist),8.54,–
C[N+]1(C)CCC[C@@H]1[C@@H]1CS[C@@](c2ccccc2)(C2CCCCC2)O1,8.79,6.47,9.53,–,0.912 nM (antagonist),0.708 nM (antagonist),0.501 nM (antagonist),0.832 nM (antagonist),0.776 nM (antagonist),8.6,–
C[N+]1(C)CCC[C@H]1[C@H]1CS[C@](c2ccccc2)(C2CCCCC2)O1,8.5,7.47,9.52,4.27 nM (antagonist),0.589 nM (antagonist),0.871 nM (antagonist),0.251 nM (antagonist),0.776 nM (antagonist),0.2 nM (antagonist),–,–
CN1CCC[C@H]1[C@H]1CS[C@@](c2ccccc2)(C2CCCCC2)O1,8.92,6.22,7.41,–,0.891 nM (antagonist),2.34 nM (antagonist),1.38 nM (antagonist),2.75 nM (antagonist),1.35 nM (antagonist),8.82,–
CN1CCC[C@@H]1[C@@H]1CS[C@](c2ccccc2)(C2CCCCC2)O1,8.55,6.03,9.16,–,2.19 nM (antagonist),1 nM (antagonist),0.347 nM (antagonist),1.07 nM (antagonist),2 nM (antagonist),8.07,–
